Test results as given in ChEMBL document CHEMBL4613282, “Novel N-Substituted Benzomorphan-Based Compounds: From MOR-Agonist/DOR-Antagonist to Biased/Unbiased MOR Agonists” (ACS Med Chem Lett, 2020).
The source made the active and inactive calls. No cut-off for these calls is given here.

What was measured:
Mu-type opioid receptor = Mu-type opioid receptor (Rattus norvegicus, UniProt P33535); assay: Displacement of [3H]-DAMGO from MOR in rat brain membranes incubated for 45 mins by liquid scintillation counting; type: cell membranes, Membrane
Outline: (§1)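 Ki as mean ± SEM of three separate experiments, each run in duplicate.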

[1] = target: Delta-type opioid receptor (Rattus norvegicus, UniProt P33533); assay: Displacement of [3H]DPDPE from DOR in rat brain membranes incubated for 45 mins by liquid scintillation counting; type: cell membranes, Membrane; outline: as §1
[2] = target: Kappa-type opioid receptor (Cavia porcellus, UniProt P41144); assay: Displacement of [3H]-U69,593 from KOR in guinea pig brain membranes incubated for 30 mins by liquid scintillation counting; type: cell membranes, Membrane
Outline: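 KOR binding measured as [3H]U69,593 displacement. Ki as mean ± SEM of three separate experiments, each run in duplicate.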

[3] = target: Mu-type opioid receptor (Homo sapiens) (UniProt P35372); assay: Agonist activity at EE-tagged MOR (unknown origin) expressed in human HEK293 cells assessed as inhibition of forskolin-induced cAMP accumulation at 10 uM after 30 mins by GloSensor cAMP assay; type: functional, cell-based
Outline: (§2)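 HEK293 cells stably expressing MOR, stimulated with 50 μM forskolin in the presence of a range of compound concentrations, up to 10–5 M. Read-out is cAMP accumulation as % of maximum. Triplicate determinations in three independent experiments, mean ± SEM.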

[4] = target: Mu-type opioid receptor (Homo sapiens) (UniProt P35372); assay: Agonist activity at EE-tagged MOR (unknown origin) expressed in human HEK293 cells assessed as increase in ERK1/2 phosphorylation at 1 uM after 5 mins by Western blot analysis; type: cell-based
Outline: (§3)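 Serum-starved HEK293 cells stably expressing MOR exposed to 1 μM compound for 5, 10 or 15 min. Lysates run on 10% SDS-PAGE and immunoblotted for phospho-ERK1,2, with α-tubulin reprobe as loading check. […] Three independent experiments.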

[5] = target: Mu-type opioid receptor (Homo sapiens) (UniProt P35372); assay: Agonist activity at EE-tagged MOR (unknown origin) expressed in human HEK293 cells assessed as increase in ERK1/2 phosphorylation at 1 uM after 15 mins by Western blot analysis; type: cell-based; outline: as §3
[6] = Toxicity in PGE2-induced CD1 mouse model of thermal hyperalgesia assessed as effect on gastrointestinal transit at 4 mg/kg, sc dosed 30 mins before charcoal suspension administration and measured after 30 mins (reference value: 30 cm); type: organism-based; conditions: in vivo, 0.5 h
Outline: (§4)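 Run straight after the PGE2 hyperalgesia test, i.e. 30 min after s.c. dosing. Mice received 0.5% charcoal suspension intragastrically. Distance travelled by charcoal along the small intestine measured 30 min after ingestion. Mean ± SEM of 6–7 mice; one-way ANOVA with Bonferroni test versus the saline group.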

Mus musculus [7] = assay: Antinociceptive activity in Swiss […] mouse assessed as effect on tail flick latency at 2.5 to 7.5 mg/kg, ip after 90 mins by radiant heat tail-flick method; type: functional, organism-based
Outline: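 Mouse tail-flick test after 2.5–7.5 mg/kg i.p.; saline-treated group as control. Tail-flick latency (s) followed over 90 min. Mean ± SEM from 6–8 mice.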

Mus musculus [8] = assay: Antihyperalgesic activity in sc dosed PGE2-induced CD1 mouse model of thermal hyperalgesia at 8 to 16 mg/kg, sc pretreated for 20 mins before PGE2 stimulation and measured after 10 mins by radiant heat […] method; type: functional, organism-based
[9] = Toxicity in PGE2-induced CD1 mouse model of thermal hyperalgesia assessed as effect on gastrointestinal transit at 8 to 16 mg/kg, sc dosed 30 mins before charcoal suspension administration and measured after 30 mins (reference value: 30 cm); type: organism-based; conditions: in vivo, 0.5 h; outline: as §4
Mus musculus [10] = assay: Antihyperalgesic activity in sc dosed PGE2-induced CD1 mouse model of thermal hyperalgesia assessed as increase in paw withdrawl latency pretreated with compound for 20 mins before PGE2 stimulation for 10 mins by radiant heat […] method; type: functional, organism-based
Outline: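 Mice given compound or solvent s.c. 20 min before intraplantar PGE2 or saline. Hindpaw withdrawal latency to radiant heat measured in the injected paw 10 min after the i.pl. injection. Test compounds dosed 8–16 mg/kg; morphine 1–3 mg/kg and LP1 1–4 mg/kg as comparators. One-way ANOVA with Bonferroni test.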

[11] = target: Mu-type opioid receptor (Homo sapiens) (UniProt P35372); assay: Agonist activity at EE-tagged MOR (unknown origin) expressed in human HEK293 cells assessed as inhibition of forskolin-induced cAMP accumulation at 10 uM after 30 mins by GloSensor cAMP assay relative to control; type: functional, cell-based; outline: as §2
[12] = target: Mu-type opioid receptor (Homo sapiens) (UniProt P35372); assay: Biased agonist activity at EE-tagged MOR (unknown origin) expressed in human HEK293 cells assessed as increase in ERK1/2 phosphorylation levels at 1 uM after 15 mins by Western blot analysis; type: cell-based; outline: as §3

Sequence of Mu-type opioid receptor (Homo sapiens) (P35372 whole entry): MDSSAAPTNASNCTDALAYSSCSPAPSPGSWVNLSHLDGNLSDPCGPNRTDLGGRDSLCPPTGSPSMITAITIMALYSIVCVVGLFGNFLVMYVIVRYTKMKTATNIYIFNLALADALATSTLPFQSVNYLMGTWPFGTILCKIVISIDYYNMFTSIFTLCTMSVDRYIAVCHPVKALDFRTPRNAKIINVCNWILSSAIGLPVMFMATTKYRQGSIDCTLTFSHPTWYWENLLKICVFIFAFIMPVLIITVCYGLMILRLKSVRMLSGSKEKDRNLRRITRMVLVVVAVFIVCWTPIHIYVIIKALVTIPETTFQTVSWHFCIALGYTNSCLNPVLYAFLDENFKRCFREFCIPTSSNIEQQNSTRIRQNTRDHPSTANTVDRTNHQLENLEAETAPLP
Sequence of Kappa-type opioid receptor (P41144 whole entry): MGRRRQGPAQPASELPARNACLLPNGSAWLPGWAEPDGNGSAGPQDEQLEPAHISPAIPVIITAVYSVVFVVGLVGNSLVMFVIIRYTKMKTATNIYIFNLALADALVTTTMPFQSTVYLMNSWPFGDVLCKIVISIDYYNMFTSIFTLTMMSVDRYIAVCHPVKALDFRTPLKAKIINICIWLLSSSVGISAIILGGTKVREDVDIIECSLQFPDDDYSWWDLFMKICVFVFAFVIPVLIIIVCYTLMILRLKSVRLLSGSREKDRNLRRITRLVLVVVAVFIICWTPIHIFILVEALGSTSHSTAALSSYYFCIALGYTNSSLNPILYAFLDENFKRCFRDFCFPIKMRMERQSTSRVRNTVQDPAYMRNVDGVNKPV
Sequence of Mu-type opioid receptor (P33535 whole entry): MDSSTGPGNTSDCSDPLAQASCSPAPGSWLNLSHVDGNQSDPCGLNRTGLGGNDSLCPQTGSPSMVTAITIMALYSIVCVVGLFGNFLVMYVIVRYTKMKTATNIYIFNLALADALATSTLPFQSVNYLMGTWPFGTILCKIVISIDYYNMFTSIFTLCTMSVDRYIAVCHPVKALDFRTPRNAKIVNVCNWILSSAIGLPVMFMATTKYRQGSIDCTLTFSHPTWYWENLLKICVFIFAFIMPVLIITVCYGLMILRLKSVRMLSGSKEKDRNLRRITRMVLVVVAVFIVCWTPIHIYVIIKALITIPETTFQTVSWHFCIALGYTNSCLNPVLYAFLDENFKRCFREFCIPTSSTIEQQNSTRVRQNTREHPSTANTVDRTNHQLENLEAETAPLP
Sequence of Delta-type opioid receptor (P33533 whole entry): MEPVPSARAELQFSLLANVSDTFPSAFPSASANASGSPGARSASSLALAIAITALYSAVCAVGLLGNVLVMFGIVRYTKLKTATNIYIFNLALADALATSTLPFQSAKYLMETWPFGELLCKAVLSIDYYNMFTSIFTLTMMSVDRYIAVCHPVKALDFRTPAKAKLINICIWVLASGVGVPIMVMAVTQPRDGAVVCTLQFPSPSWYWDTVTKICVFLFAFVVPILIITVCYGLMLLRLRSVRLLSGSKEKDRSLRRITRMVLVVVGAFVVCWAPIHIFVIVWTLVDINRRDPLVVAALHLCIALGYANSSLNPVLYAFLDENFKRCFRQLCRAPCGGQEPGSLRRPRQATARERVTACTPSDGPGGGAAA

Compound | Ki (Mu-type opioid receptor) [nM] | Ki [1] [nM] | Ki [2] [nM] | further results
Cc1cc(C)c(NC(=O)CCN2CC[C@@]3(C)c4cc(O)ccc4C[C@@H]2[C@@H]3C)c(C)c1 | 43.7 | > 2000 | 313 | inhibition [3]: inactive
CCc1cccc(C)c1N(Cc1ccccc1)C(=O)CCN1CC[C@@]2(C)c3cc(O)ccc3C[C@@H]1[C@@H]2C | 1540 | > 5000 | 151 | 
C[C@H]1[C@H]2Cc3ccc(O)cc3[C@]1(C)CCN2CCC(=O)Nc1ccccc1 |  |  |  | Activity [4]: Active; Activity [5]: inactive; Activity [6]: Toxic
Cc1cccc(C)c1NC(=O)CCN1CC[C@@]2(C)c3cc(O)ccc3C[C@@H]1[C@@H]2C | 7.4 | 277 | 252 | inhibition [3]: inactive; Activity [4]: Active; Activity [5]: inactive; Activity (Mus musculus [7]): inactive; Activity (Mus musculus [8]): inactive; Activity [9]: 30 cm
CN1CC[C@]23c4c5ccc(O)c4O[C@H]2[C@@H](O)C=C[C@H]3[C@H]1C5 |  |  |  | Activity (Mus musculus [10]): Dose-dependent effect
Cc1cccc(C)c1N(Cc1ccccc1)C(=O)CCN1CC[C@@]2(C)c3cc(O)ccc3C[C@@H]1[C@@H]2C | 400 | > 5000 | > 3000 | 
Cc1ccc(C)c(NC(=O)CCN2CC[C@@]3(C)c4cc(O)ccc4C[C@@H]2[C@@H]3C)c1 | 7.9 | 478 | 480 | inhibition [11]: 50%; Activity [12]: Active; Activity (Mus musculus [7]): inactive; Activity (Mus musculus [8]): inactive; Activity [9]: 30 cm
C[C@H]1[C@H]2Cc3ccc(O)cc3[C@]1(C)CCN2CCC(=O)N(Cc1ccccc1)c1ccccc1 | 606 | > 5000 | > 5000 | 
CCc1cccc(C)c1NC(=O)CCN1CC[C@@]2(C)c3cc(O)ccc3C[C@@H]1[C@@H]2C | 14.9 | 198 | 320 | inhibition [3]: inactive; Activity [4]: Active; Activity [5]: inactive; Activity (Mus musculus [8]): inactive; Activity [9]: 30 cm
Cc1ccc(C)c(NCCN2CC[C@@]3(C)c4cc(O)ccc4C[C@@H]2[C@@H]3C)c1 | 182 | > 5000 | > 2000 | 
Cc1ccc(NCCN2CC[C@@]3(C)c4cc(O)ccc4C[C@@H]2[C@@H]3C)c(C)c1 | 129 | > 5000 | > 1000 | 
Cc1cc(C)c(N(Cc2ccccc2)C(=O)CCN2CC[C@@]3(C)c4cc(O)ccc4C[C@@H]2[C@@H]3C)c(C)c1 | 504 | > 5000 | 444 | 
C[C@H]1[C@H]2Cc3ccc(O)cc3[C@]1(C)CCN2CCN(Cc1ccccc1)c1ccccc1 | 244 | > 1000 | > 3000 | 
Cc1ccc(N(Cc2ccccc2)C(=O)CCN2CC[C@@]3(C)c4cc(O)ccc4C[C@@H]2[C@@H]3C)c(C)c1 | 165 | > 5000 | > 2000 | 
Cc1ccc(NC(=O)CCN2CC[C@@]3(C)c4cc(O)ccc4C[C@@H]2[C@@H]3C)c(C)c1 | 20.8 | 474 | 340 | inhibition [3]: inactive; Activity [4]: Active; Activity [5]: inactive; Activity (Mus musculus [8]): inactive; Activity [9]: 30 cm
Oc1ccc2c3c1O[C@H]1c4[nH]c5ccccc5c4C[C@@]4(O)[C@@H](C2)N(CC2CC2)CC[C@]314 [NALTRINDOLE] |  | 0.83 |  | 
